The experiment addresses T1, Sterol regulatory element-binding protein 2 (Homo sapiens, UniProt Q12772).
T1 sequence (Q12772 whole entry): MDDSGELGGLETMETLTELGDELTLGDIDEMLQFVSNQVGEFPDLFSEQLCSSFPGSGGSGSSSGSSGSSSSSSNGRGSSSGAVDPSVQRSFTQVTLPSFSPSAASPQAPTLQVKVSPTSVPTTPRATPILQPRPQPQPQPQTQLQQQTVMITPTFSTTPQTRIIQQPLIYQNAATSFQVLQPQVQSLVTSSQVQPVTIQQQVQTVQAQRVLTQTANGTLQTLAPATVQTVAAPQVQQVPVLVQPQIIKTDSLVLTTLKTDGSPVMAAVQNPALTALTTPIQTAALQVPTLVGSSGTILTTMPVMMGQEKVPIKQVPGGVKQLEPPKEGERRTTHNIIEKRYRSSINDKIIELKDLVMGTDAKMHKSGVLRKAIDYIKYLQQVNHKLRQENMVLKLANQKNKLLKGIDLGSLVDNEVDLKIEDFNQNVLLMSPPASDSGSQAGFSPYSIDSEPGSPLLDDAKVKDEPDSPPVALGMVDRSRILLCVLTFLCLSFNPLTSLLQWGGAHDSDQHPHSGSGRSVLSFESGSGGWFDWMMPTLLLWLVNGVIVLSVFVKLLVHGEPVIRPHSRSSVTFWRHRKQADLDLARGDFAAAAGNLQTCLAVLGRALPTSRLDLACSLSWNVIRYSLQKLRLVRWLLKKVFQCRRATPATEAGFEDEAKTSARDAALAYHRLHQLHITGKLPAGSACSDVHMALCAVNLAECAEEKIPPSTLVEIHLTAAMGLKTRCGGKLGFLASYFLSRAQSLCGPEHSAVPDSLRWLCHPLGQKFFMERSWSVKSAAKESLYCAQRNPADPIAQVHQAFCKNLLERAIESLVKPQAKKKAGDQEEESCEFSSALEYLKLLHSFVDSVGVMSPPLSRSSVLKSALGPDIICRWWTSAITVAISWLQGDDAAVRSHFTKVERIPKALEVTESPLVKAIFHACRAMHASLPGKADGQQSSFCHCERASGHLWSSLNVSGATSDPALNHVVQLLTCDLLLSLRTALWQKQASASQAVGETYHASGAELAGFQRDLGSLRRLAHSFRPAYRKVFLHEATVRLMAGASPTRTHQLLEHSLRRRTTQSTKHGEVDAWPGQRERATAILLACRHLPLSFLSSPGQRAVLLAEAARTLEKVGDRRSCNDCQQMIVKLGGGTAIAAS
The experiment is described as follows: Inhibition of SREBP2 in human HepG2 cells assessed as reduction of PCSK9 secretion after 16 hrs by ELISA. Put shortly: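 HepG2 cells treated with compound; secreted PCSK9 in culture supernatants measured with a human-specific PCSK9 ELISA.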
For orientation: An ELISA detects its analyte on a solid surface through an enzyme-linked reagent.

Broadly, the IC50 is the concentration that inhibits the measured activity by half.

Take `CC/C=C\C/C=C\C/C=C\C/C=C\C/C=C\CCCC(=O)NCCNC(=O)c1cccnc1`: the 50% inhibitory concentration (IC50) is 17 µM.
